Data as given in the array DNA melting data of Ke et al. (doi:10.1101/2024.01.08.574731).

Columns and labels:
[1] = folding enthalpy; higher = less favourable; fluorescence melt of hairpins on a sequencing array, two-state fit; conditions: sodium 0.088 M
How it was run: (§1)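 Two-state fits, bootstrapped, provided melting temperature and folding enthalpy from Cy3 fluorescence normalised to pre-quench Cy3 and to control constructs. Library hairpins with annealed Cy3 and quencher oligos were imaged on a sequenced MiSeq flow cell in 50 mM Na-HEPES pH 8.0, 25 mM NaCl, at 2.5 °C intervals up to 60 °C. Four replicates were combined with inverse-variance weighting. A 9.35 °C upward shift was applied to fitted temperatures to match UV melts.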

[2] = melting temperature; fluorescence melt of hairpins on a sequencing array, two-state fit, raised by 9.35 °C to match UV melts; conditions: sodium 0.088 M
How it was run: as §1

| Sequence | folding enthalpy [1] | Tm [2] |
| --- | --- | --- |
| GCGGAACGCCGC ((((....)))) | -9.84 kcal/mol | 58.4 °C |
| GCGGAAGACCGC ((((....)))) | -18.5 kcal/mol | 52.8 °C |
| GCGGAAGCCGC ((((...)))) | -15.7 kcal/mol | 55.8 °C |
| GCGGAAGTCCGC ((((....)))) | -20.9 kcal/mol | 56 °C |
| GCGGAATACCGC ((((....)))) | -21.9 kcal/mol | 54.2 °C |
| GCGGACGAAAGTCACGC ((((((....))).))) | -20.9 kcal/mol | 64.8 °C |
| GCGGACGAAAGTCCACGC ((((((....)))..))) | -15.2 kcal/mol | 58.9 °C |
| GCGGACGACCGC ((((....)))) | -24.6 kcal/mol | 53.8 °C |
| GCGGACGGCCGC ((((....)))) | -37.6 kcal/mol | 59.4 °C |
| GCGGACTCCGC ((((...)))) | -20.5 kcal/mol | 52 °C |
| GCGGAGATCCGC ((((....)))) | -26.2 kcal/mol | 54.2 °C |
| GCGGAGCACCGC ((((....)))) | -11.2 kcal/mol | 61.6 °C |
| GCGGAGCCGAAAGGCCGC (((..(((....)))))) | -18.8 kcal/mol | 61.1 °C |
| GCGGAGCGAAAGCACAGC ((.(.((....)).).)) | -17.4 kcal/mol | 58 °C |
| GCGGAGCGAAAGCCCCGC ((((.((....)).)))) | -35.3 kcal/mol | 68.7 °C |
| GCGGAGCGAAAGCCGCGC (((..((....))..))) | -21.1 kcal/mol | 66.1 °C |
| GCGGAGCGAAAGCCTCGC (((..((....))..))) | -13.8 kcal/mol | 50.5 °C |
| GCGGAGCGAAAGCGCTGC ((.(.((....)).).)) | -15.2 kcal/mol | 57.1 °C |
| GCGGAGCGAAAGCGTCGC (((..((....))..))) | -26.6 kcal/mol | 67 °C |
| GCGGAGCGAAAGCTCGC (((.(((....)))))) | -17.6 kcal/mol | 67.4 °C |
| GCGGAGCGAAAGCTGAGC ((..(((....)))..)) | -14.6 kcal/mol | 56.5 °C |
| GCGGAGCGAAAGCTGGGC ((..(((....)))..)) | -7.98 kcal/mol | 43.2 °C |
| GCGGAGGCGAAAGCCCGC (((..(((....)))))) | -21.7 kcal/mol | 66.6 °C |
| GCGGAGGGAAACCCCCGC ((((.((....)).)))) | -38.9 kcal/mol | 57.6 °C |
| GCGGAGGGCCGC ((((....)))) | -15.4 kcal/mol | 53.9 °C |

| Sequence | folding enthalpy [1] | Tm [2] |
| --- | --- | --- |
| GCGGAGGTCCGC ((((....)))) | -24.4 kcal/mol | 56.4 °C |
| GCGGAGTCCCGC ((((....)))) | -21.1 kcal/mol | 55.7 °C |
| GCGGAGTTCCGC ((((....)))) | -23.4 kcal/mol | 59.6 °C |
| GCGGATAACCGC ((((....)))) | -19.6 kcal/mol | 53 °C |
| GCGGATAGCCGC ((((....)))) | -26.6 kcal/mol | 54.9 °C |
| GCGGATCCCCGC ((((....)))) | -23.3 kcal/mol | 56.4 °C |
| GCGGATCCCGC ((((...)))) | -23.4 kcal/mol | 53.6 °C |
| GCGGATCGAAAGATCGC (((.(((....)))))) | -25.6 kcal/mol | 58.1 °C |
| GCGGATCTCCGC ((((....)))) | -25.3 kcal/mol | 59.6 °C |
| GCGGATGGAAACGTTCGC (((.(.(....).).))) | -28.2 kcal/mol | 44.1 °C |
| GCGGATGGCCGC ((((....)))) | -21 kcal/mol | 54.6 °C |
| GCGGATGTCCGC ((((....)))) | -22.7 kcal/mol | 57.5 °C |
| GCGGATTCCGC ((((...)))) | -24.9 kcal/mol | 54.3 °C |
| GCGGCAACCCGC ((((....)))) | -24.7 kcal/mol | 51.9 °C |
| GCGGCAACCGC ((((...)))) | -23.4 kcal/mol | 51.7 °C |
| GCGGCAGCCCGC ((((....)))) | -10.3 kcal/mol | 59.1 °C |
| GCGGCATCGAAAGATCGC (((..(((....)))))) | -22.7 kcal/mol | 45.6 °C |
| GCGGCCAGCCGC ((((....)))) | -20.5 kcal/mol | 67.3 °C |
| GCGGCCGAAAGGCCTCGC ((((((....)))..))) | -12.5 kcal/mol | 56.2 °C |
| GCGGCCGCCGC ((((...)))) | -19.9 kcal/mol | 55.1 °C |
| GCGGCCGTCCGC ((((....)))) | -25.8 kcal/mol | 58.6 °C |
| GCGGCCTACCGC ((((....)))) | -29.4 kcal/mol | 55.8 °C |
| GCGGCCTTCCGC ((((....)))) | -19.9 kcal/mol | 57.9 °C |
| GCGGCGCACCGC ((((....)))) | -14.2 kcal/mol | 59.7 °C |
| GCGGCGCGAAAGCACAGC ((.(.((....)).).)) | -29.9 kcal/mol | 63.7 °C |

| Sequence | folding enthalpy [1] | Tm [2] |
| --- | --- | --- |
| GCGGCGCGAAAGCCCTGC ((.(.((....)).).)) | -18.3 kcal/mol | 45.6 °C |
| GCGGCGCGAAAGCCTCGC (((..((....))..))) | -18.6 kcal/mol | 55.8 °C |
| GCGGCGGCGAAAGCCCGC (((..(((....)))))) | -12.3 kcal/mol | 65.6 °C |
| GCGGCGGGAAACCGCCAC (.(((((....))))).) | -10.5 kcal/mol | 52.6 °C |
| GCGGCGTCCCGC ((((....)))) | -14.5 kcal/mol | 56.7 °C |
| GCGGCTACCGC ((((...)))) | -21 kcal/mol | 57.7 °C |
| GCGGCTCACCGC ((((....)))) | -26.9 kcal/mol | 63 °C |
| GCGGCTCCCGC ((((...)))) | -23.7 kcal/mol | 56.9 °C |
| GCGGCTGCCGC ((((...)))) | -31.2 kcal/mol | 57.1 °C |
| GCGGCTGGAAACAACCGC ((((.((....)).)))) | -45 kcal/mol | 54 °C |
| GCGGCTTCCGC ((((...)))) | -25.9 kcal/mol | 57.8 °C |
| GCGGGAGGAAACCCCCAC (.(((.(....).))).) | -10.6 kcal/mol | 27.7 °C |
| GCGGGAGTCCGC ((((....)))) | -23.6 kcal/mol | 55.7 °C |
| GCGGGATCGAAAGATCGC (((..(((....)))))) | -13.8 kcal/mol | 51 °C |
| GCGGGATGCCGC ((((....)))) | -22.6 kcal/mol | 55.8 °C |
| GCGGGATTCCGC ((((....)))) | -20.5 kcal/mol | 59.1 °C |
| GCGGGCCCCCGC ((((....)))) | -23.5 kcal/mol | 64.4 °C |
| GCGGGCCTCCGC ((((....)))) | -22.5 kcal/mol | 64 °C |
| GCGGGCGAAAGCCGACGC ((((((....)))..))) | -19.9 kcal/mol | 61.9 °C |
| GCGGGGACGAAAGTCCGC (((..(((....)))))) | -13.2 kcal/mol | 58.5 °C |
| GCGGGGAGCCGC ((((....)))) | -14.4 kcal/mol | 62.7 °C |
| GCGGGGCCCGC ((((...)))) | -34.8 kcal/mol | 63.3 °C |
| GCGGGGCCGAAAGGCCGC (((..(((....)))))) | -10.2 kcal/mol | 59.6 °C |
| GCGGGGCGAAAGCACGGC ((.(.((....)).).)) | -15.7 kcal/mol | 65.2 °C |
| GCGGGGCGAAAGCACTGC ((.(.((....)).).)) | -24.7 kcal/mol | 65.5 °C |

| Sequence | folding enthalpy [1] | Tm [2] |
| --- | --- | --- |
| GCGGGGCGAAAGCGTCGC (((..((....))..))) | -36 kcal/mol | 67.8 °C |
| GCGGGGGCCGC ((((...)))) | -9.27 kcal/mol | 62.1 °C |
| GCGGGGGTCCGC ((((....)))) | -22.6 kcal/mol | 61.7 °C |
| GCGGGTCCGAAAGGACGC (((..(((....)))))) | -11.3 kcal/mol | 52.5 °C |
| GCGGGTGGAAACACCTGC ((.((((....)))).)) | -37.5 kcal/mol | 59.1 °C |
| GCGGGTGGAAACACTCGC (((.(((....))).))) | -40.8 kcal/mol | 60.7 °C |
| GCGGGTGGAAACGTCCGC ((((..(....)..)))) | -32 kcal/mol | 53 °C |
| GCGGGTGGCCGC ((((....)))) | -15.8 kcal/mol | 62.1 °C |
| GCGGGTTCCGC ((((...)))) | -25.4 kcal/mol | 57.2 °C |
| GCGGTAACCCGC ((((....)))) | -27.8 kcal/mol | 54.2 °C |
| GCGGTAATCCGC ((((....)))) | -24.7 kcal/mol | 56.2 °C |
| GCGGTACACCGC ((((....)))) | -40.4 kcal/mol | 59.1 °C |
| GCGGTACCCCGC ((((....)))) | -21.6 kcal/mol | 54.5 °C |
| GCGGTACCGAAAGGTCGC (((..(((....)))))) | -26.3 kcal/mol | 55.4 °C |
| GCGGTACTCCGC ((((....)))) | -23.3 kcal/mol | 64.1 °C |
| GCGGTAGAAATACCGC ((((((....)))))) | -36 kcal/mol | 66.9 °C |
| GCGGTAGCCGC ((((...)))) | -11.8 kcal/mol | 61.2 °C |
| GCGGTAGCGAAAGCTCGC (((..(((....)))))) | -15.5 kcal/mol | 52.8 °C |
| GCGGTAGGAAACCACCGC (((((.(....).))))) | -36.8 kcal/mol | 57.3 °C |
| GCGGTAGGAAACTGCCGC ((((.((....)).)))) | -29.6 kcal/mol | 61.6 °C |
| GCGGTAGGAAACTGCTGC ((.(.((....)).).)) | -27.5 kcal/mol | 45.5 °C |
| GCGGTATCCGC ((((...)))) | -24 kcal/mol | 54.9 °C |
| GCGGTATGCCGC ((((....)))) | -33.6 kcal/mol | 63 °C |
| GCGGTCAACCGC ((((....)))) | -28.6 kcal/mol | 56 °C |
| GCGGTCACGAAAGTGCGC (((..(((....)))))) | -29.4 kcal/mol | 52.1 °C |
